Laboratory results published in PubChem BioAssay AID652202 (Vanderbilt Specialized Chemistry Center, 2013).
Activity calls are given as the source filed them. The rule behind the calls is not given here.

Molecular target: Metabotropic glutamate receptor 3 (Rattus norvegicus) (UniProt P31422)
Experiment: glutamate potency shift at rat mGlu3 – cell-based, TRex293, Galpha15, Fluo4 calcium, selectivity assay for mGlu5 silent allosteric modulator project (AID 652202)
Details: TRex293 rmGlu3+Galpha15, Fluo4 calcium mobilization
Summary of the method: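 Material: TRex293 cells with rat mGlu3 and Galpha15; reagent: glutamate, 10 nM–1 mM; dosing: compound at 10 µM, 1% DMSO; incubation: Fluo4-AM loading 60 min at 37 °C, glutamate added at 80 s; detection: calcium mobilization via Fluo4-AM fluorescence, dye at 1 µM; read-out basis: modulation of glutamate concentration-response by compound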

Sequence of Metabotropic glutamate receptor 3 (Rattus norvegicus) (P31422 whole entry, looked up): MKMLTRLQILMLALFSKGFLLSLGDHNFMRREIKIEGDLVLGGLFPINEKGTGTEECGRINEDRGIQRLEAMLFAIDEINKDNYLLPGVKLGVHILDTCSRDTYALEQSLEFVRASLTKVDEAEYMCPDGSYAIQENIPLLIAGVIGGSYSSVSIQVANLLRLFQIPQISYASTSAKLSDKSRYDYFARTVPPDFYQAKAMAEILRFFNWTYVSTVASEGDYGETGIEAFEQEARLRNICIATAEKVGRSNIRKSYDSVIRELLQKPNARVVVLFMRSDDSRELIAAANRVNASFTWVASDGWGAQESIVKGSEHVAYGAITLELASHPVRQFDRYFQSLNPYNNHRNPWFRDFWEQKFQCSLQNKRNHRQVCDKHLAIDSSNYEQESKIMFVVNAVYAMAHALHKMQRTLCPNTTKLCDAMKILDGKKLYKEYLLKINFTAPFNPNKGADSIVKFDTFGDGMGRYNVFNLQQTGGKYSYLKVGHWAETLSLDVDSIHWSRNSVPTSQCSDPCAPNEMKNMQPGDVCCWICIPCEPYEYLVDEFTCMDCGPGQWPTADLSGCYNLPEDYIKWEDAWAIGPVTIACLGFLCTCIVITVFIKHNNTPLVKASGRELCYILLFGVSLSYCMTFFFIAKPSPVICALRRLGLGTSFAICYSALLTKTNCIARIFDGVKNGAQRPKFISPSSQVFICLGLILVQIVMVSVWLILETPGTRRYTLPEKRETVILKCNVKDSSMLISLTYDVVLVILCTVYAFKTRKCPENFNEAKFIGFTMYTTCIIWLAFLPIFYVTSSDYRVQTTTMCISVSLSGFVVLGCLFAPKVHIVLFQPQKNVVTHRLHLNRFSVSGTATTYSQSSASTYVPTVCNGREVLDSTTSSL

- glutamate EC50 in presence of 10 uM compound: inactive
Structure (SMILES): O=C(c1ccc(C#Cc2cccc(F)c2)cn1)N1CC2CC2C1 (stereo unspecified)
